Test results taken from the array DNA melting data of Ke et al. (doi:10.1101/2024.01.08.574731).

Legend:
[1] = folding enthalpy; higher = less favourable; fluorescence melt of hairpins on a sequencing array, two-state fit; settings: sodium 0.088 M
How it was run: (§1)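 Library hairpins on a sequenced MiSeq flow cell carried annealed Cy3 and quencher oligos, and their Cy3 fluorescence was imaged in 50 mM Na-HEPES pH 8.0 with 25 mM NaCl, in 2.5 °C steps up to 60 °C. Signals were normalised to Cy3 before quenching and to control constructs. Melting temperature and folding enthalpy were obtained from bootstrapped two-state fits, combined by inverse-variance weighting across four replicates, and the fitted temperatures were then raised by 9.35 °C to match UV melts.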

[2] = melting temperature; fluorescence melt of hairpins on a sequencing array, two-state fit, raised by 9.35 °C to match UV melts; settings: sodium 0.088 M
How it was run: as §1

Row | Sequence | folding enthalpy [1] | Tm [2]
1 | GCCTGGCCGAAAGGCGGC (((..(((....)))))) | -18.4 kcal/mol | 65.3 °C
2 | GCCTGGCGAAAGCCACGC ((.((((....)))).)) | -16.9 kcal/mol | 49 °C
3 | GCCTGGCGAAAGCGACGC ((.(.((....)).).)) | -6.72 kcal/mol | 36 °C
4 | GCCTGGCGAAAGCTAAGC ((.(.((....)).).)) | -10.2 kcal/mol | 36.2 °C
5 | GCCTGGCGAAAGCTACGC ((.(.((....)).).)) | -6.66 kcal/mol | 37.8 °C
6 | GCCTGTGGAAACACAGAC (.(((((....))))).) | -15.8 kcal/mol | 42.6 °C
7 | GCCTTACGAAAGTATGGC (((.(((....))).))) | -41 kcal/mol | 55.6 °C
8 | GCCTTAGAAATAAGGC ((((((....)))))) | -30.2 kcal/mol | 52.9 °C
9 | GCCTTCCGAAAGGATGGC (((.(((....))).))) | -42.1 kcal/mol | 62 °C
10 | GCCTTCGAAAGAATGGGC ((((((....)))..))) | -28.1 kcal/mol | 42.5 °C
11 | GCCTTCGAAAGAATTGGC ((((((....)))..))) | -22.9 kcal/mol | 37 °C
12 | GCCTTCGCGAAAGCGGGC (((..(((....)))))) | -12.2 kcal/mol | 55.1 °C
13 | GCCTTCGGAAACGAAGAC (.(((((....))))).) | -18.4 kcal/mol | 43.3 °C
14 | GCCTTGCGAAAGCACCGC ((..(((....)))..)) | -10.6 kcal/mol | 42.6 °C
15 | GCCTTGCGAAAGCAGTGC ((..(((....)))..)) | -11.6 kcal/mol | 45.1 °C
16 | GCCTTGCGAAAGCATCGC ((..(((....)))..)) | -12.4 kcal/mol | 51 °C
17 | GCCTTGCGAAAGCATTGC ((..(((....)))..)) | -11.4 kcal/mol | 48.2 °C
18 | GCCTTGCGAAAGCCAAGC ((.(.((....)).).)) | -8.85 kcal/mol | 39 °C
19 | GCCTTGCGAAAGCCGGGC (((..((....))..))) | -19.9 kcal/mol | 55.1 °C
20 | GCCTTGCGAAAGCGGGGC (((..((....))..))) | -33.2 kcal/mol | 65.2 °C
21 | GCCTTTCGAAAGAAGGGC (((.(((....))).))) | -47.5 kcal/mol | 53.6 °C
22 | GCGAAACCTCGC ((((....)))) | -19.9 kcal/mol | 49.5 °C
23 | GCGAAACGAAAGTTCCGC (((.(((....))).))) | -38.2 kcal/mol | 52.5 °C
24 | GCGAAAGTCGC ((((...)))) | -16.6 kcal/mol | 43.8 °C

Row | Sequence | folding enthalpy [1] | Tm [2]
25 | GCGAACCCGAAAGGGCGC (((..(((....)))))) | -21.4 kcal/mol | 55.5 °C
26 | GCGAACCGTCGC ((((....)))) | -18.7 kcal/mol | 47.7 °C
27 | GCGAACGAAAGTTAACGC ((((((....)))..))) | -20.6 kcal/mol | 44.6 °C
28 | GCGAACGAAAGTTACGC ((((((....))).))) | -22.7 kcal/mol | 51.5 °C
29 | GCGAACGAAAGTTGGCGC ((((((....)))..))) | -32.8 kcal/mol | 53.9 °C
30 | GCGAACGAAAGTTGTCGC ((((((....)))..))) | -26.2 kcal/mol | 44.1 °C
31 | GCGAACGAAAGTTTCGC ((((((....))).))) | -36.7 kcal/mol | 60 °C
32 | GCGAACGAAAGTTTGCGC ((((((....)))..))) | -41.9 kcal/mol | 61.8 °C
33 | GCGAACGGAAACGCTCAC (.((.((....)).)).) | -14.3 kcal/mol | 34 °C
34 | GCGAACTCGAAAGAGCGC (((..(((....)))))) | -27.6 kcal/mol | 49.3 °C
35 | GCGAAGAATCGC ((((....)))) | -11.4 kcal/mol | 50.2 °C
36 | GCGAAGCGAAAGCCGCGC (((..((....))..))) | -16.8 kcal/mol | 61.6 °C
37 | GCGAAGCGAAAGCGCCGC (((..((....))..))) | -17.9 kcal/mol | 65.4 °C
38 | GCGAAGCGAAAGCTGGGC ((..(((....)))..)) | -9.44 kcal/mol | 43.7 °C
39 | GCGAAGCGAAAGCTTGGC ((.((((....)))).)) | -18.1 kcal/mol | 52 °C
40 | GCGAAGGGAAACCTCCGC (((.(((....))).))) | -26.1 kcal/mol | 46.6 °C
41 | GCGAAGGGAAACCTTCAC (.(((((....))))).) | -18.1 kcal/mol | 38.6 °C
42 | GCGAAGTCTCGC ((((....)))) | -14.2 kcal/mol | 47.7 °C
43 | GCGAAGTTTCGC ((((....)))) | -18.2 kcal/mol | 50.7 °C
44 | GCGAATACGAAAGTACGC (((..(((....)))))) | -25 kcal/mol | 44.9 °C
45 | GCGAATCGTCGC ((((....)))) | -18 kcal/mol | 47.7 °C
46 | GCGAATGATCGC ((((....)))) | -17.7 kcal/mol | 42.3 °C
47 | GCGAATGGAAACGTTCGC (((((.(....).))))) | -38.4 kcal/mol | 56.7 °C
48 | GCGAATGGTCGC ((((....)))) | -10.4 kcal/mol | 47.8 °C
